RAD52 anneal inh: RAD52 (human) annealing inhibition | P43351 | recombinant RAD52 DNA annealing, FRET fluorescence | inhibition, % at 18.7 µM | hit rate 0.46% among 360,000;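 active means every replicate showing at least 50% inhibition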
Target sequence (P43351 whole entry, looked up): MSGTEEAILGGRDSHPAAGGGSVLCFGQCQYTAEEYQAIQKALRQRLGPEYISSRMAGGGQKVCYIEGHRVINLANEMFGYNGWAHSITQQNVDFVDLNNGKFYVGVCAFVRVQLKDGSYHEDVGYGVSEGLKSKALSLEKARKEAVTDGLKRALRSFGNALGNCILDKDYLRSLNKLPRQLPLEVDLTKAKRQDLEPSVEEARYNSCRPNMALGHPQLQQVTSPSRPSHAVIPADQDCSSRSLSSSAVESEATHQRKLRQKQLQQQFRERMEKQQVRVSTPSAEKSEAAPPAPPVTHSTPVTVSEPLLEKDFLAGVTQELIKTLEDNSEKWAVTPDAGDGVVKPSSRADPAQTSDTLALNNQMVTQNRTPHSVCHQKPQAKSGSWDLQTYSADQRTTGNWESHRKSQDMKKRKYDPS
E-sel inducer: induces E-selectin expression in human endothelial cells | activation, % at 7.58 µM | AID 686992 | hit rate 0.37% among 260,000 | P16581 | HUVEC E-selectin immunofluorescence imaging; normalized: neutral wells 0, TNF-alpha wells 100;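 active means mean E-selectin-positive cell signal at least 10% of the positive control, reached in at least 60% of replicates, without over 20% cell loss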
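Assay system: HUVEC primary endothelial cells. Input: 3,000 HUVEC seeded per well. Doses: one compound dose added by pin transfer. Read-out basis: % PE-positive cells. Benchmarks: TNF-alpha high, DMSO low. Detection: immunofluorescence imaging. Buffer or medium: EGM-2, gelatin.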
PglD inh: inhibitors of Campylobacter jejuni PglD acetyltransferase. hit rate 0.098% among 360,000. AID 602405. inhibition, % at 12.5 µM. purified PglD enzyme, DTNB colorimetric CoA detection; in the data active means inhibition above about 16%, passing the limit was not always enough
Ecoli rRNA inh: inhibitors of bacterial rRNA selective over humanized ribosomes; E. coli WT GFP vs humanized-ribosome RFP mutants, fluorescence, 24 h; stronger effect = lower value; DMSO median 0, no signal -100; GFP signal change (wild-type ribosome), % (concentration not given with the values); hit rate 1.6% among 350,000; AID 720706;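 active means significant combined selectivity score with lowered wild-type GFP, culture density cut under 30%, mutant RFP and density less affected; inactive means any of these conditions unmet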
XiGFP reactiv: activators of X-chromosome reactivation in mouse fibroblasts | AID 743238 | XiGFP mouse fibroblasts, % GFP-positive cells imaging, 3 d; cells co-treated with 5-aza-dC sensitizer; scaled so ellipticine positive control = 100% | hit rate 0.055% among 360,000 | activation, % at 7.58 µM;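 active means mean normalized replicate activation at least 10% and every replicate at or above 10%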;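 further: 0% = median of on-plate neutral control wells and 100% = ellipticine 6 µM median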
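Material: SV40-immortalized XiGFP fibroblast cells, line 68-5-11 | Buffer or medium: DMEM containing 5-aza-dC | Dosing: One concentration, pinned | Times: 3 d treatment, 15 min room-temperature fixation | Controls: Ellipticine 6 µM positive control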
RAD54 inh: blocks human RAD54 Holliday junction branch migration | hit rate 0.14% among 360,000 | Q92698 | FAM/BHQ fluorescence | AID 602329 | inhibition, % at 10.4 µM;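 active means mean normalized replicate activity at least 40 and at least half of replicates scoring 40 or more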;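 further: 0% = median of neutral control wells and 100% = median of positive control wells; inhibitors cause a drop in the FAM fluorescence signal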
An asterisk follows results filed as active; ? = inconclusive; / = no result given. Rows were chosen to be rich in hits. Some 2% of all compounds tested hit in one or more screens of this group.

SMILES	RAD52 anneal inh	E-sel inducer	PglD inh	Ecoli rRNA inh	XiGFP reactiv	RAD54 inh
CSc1nnc(-c2cc(Br)ccc2N=Cc2c(C)[nH]n(-c3ccccc3)c2=O)c(=O)[nH]1	-32.0	/	/	-24.9*	0.0	/
CN(C)CC(=O)NC[C@H]1N[C@@H](CO)[C@H]1c1ccc(-c2cccc(C#N)c2)cc1	51.3*	0.2	0.8	1.7	0.6	3.1
COc1ccc2c3c(n(C)c2c1)[C@@H](CO)N(C(=O)c1ccc(F)cc1)CC31CCN(C)CC1	9.4	0.0	/	0.4	0.0	/
COc1ccccc1CC(=O)N1CCN(S(=O)(=O)c2cccs2)CC1	-2.6	-0.4	2.3	5.6	0.0	-2.1
COc1ccc(-c2c(C(=O)c3ccccc3)[nH]c(N)c2C(=O)NCc2ccccc2)cc1OC	11.9	/	/	-35.5*	0.1	/
O=C1c2ccccc2C(=O)N1C1CCN(Cc2cccc(OCCO)c2)CC1	4.5	/	/	/	/	/
O=C(C[C@H]1CC[C@H]2[C@@H](COC[C@H](O)CN2Cc2ccc(Oc3ccccc3)cc2)O1)Nc1nccs1	-10.4	-0.1	2.0	-5.8	0.5	-1.1
COc1ccc2[nH]c3c(c2c1)CCN1C(=O)C(CC(=O)NCc2ccco2)C[C@H](C(=O)N2CCCCC2)[C@@]31C (stereo partly specified)	-10.9	-0.2	3.9	3.5	0.0	-12.8
CC(C)CC#Cc1ccc([C@H]2[C@H]3CN(C(=O)c4ccc5c(c4)OCO5)CCCCN3[C@H]2CO)cc1	-27.5	-0.5	-3.7	-2.1	-0.1	0.1
CN(C(=O)CSc1nc2c(c(=O)[nH]1)CCCC2)C1CCCCC1	-18.2	/	/	-15.4*	/	/
COc1ccccc1NS(=O)(=O)c1cccc(-n2c(O)c(C=Nc3ccccc3C(=O)O)c3ccccc3c2=O)c1	-16.8	/	-10.8	-24.6*	-0.1	4.4
COc1ccc(C(=O)Nc2ccc3c(c2)OCCO3)cc1[N+](=O)[O-]	-17.1	46.2*	/	8.3	0.0	/
CC(C)NC(=O)N(C)C[C@@H]1Oc2ncc(C#CC3(O)CCCC3)cc2C(=O)N([C@H](C)CO)C[C@H]1C	-1.8	-0.4	-5.8	1.1	0.0	1.3
CCOC(=O)c1ccc2ncc(C(=O)OCC)c(NCCCN3CCOCC3)c2c1	/	/	-5.9	/	/	33.7
Cn1c(=O)c(C#N)c(-c2ccc(F)cc2)c2cc(C(=O)c3cc(Cl)cc(Cl)c3O)cnc21	-15.7	0.6	-0.4	-28.0*	?	-11.5
Cc1ccc2c(c1)c1ccc3c(c1n2C)C(=O)C=CC3=O	-11.3	0.4	-5.2	-13.2	0.3	-10.1
CCCS(=O)(=O)c1c(S(=O)(=O)CCC)c2c(C)cccn2c1C(=O)N/N=C/c1cc(O)cc(O)c1	-21.9	1.6	-3.1	-20.9*	0.3	0.4
CN(C)CC1CC/C(=C\c2ccc(O)cc2)C1=O (stereo unspecified)	-20.7	-0.1	/	-31.0*	0.4	/
C[C@@H]1CCCCO[C@H](CN(C)S(=O)(=O)c2ccc(Cl)cc2)[C@@H](C)CN([C@H](C)CO)C(=O)c2cc(NC(=O)CCCN(C)C)ccc2O1	13.6	0.3	-6.0	1.8	0.7	-16.6
CCOC(=O)c1ccc2c(c1)nc(SCC(=O)c1cc3ccccc3o1)n2CC	/	/	5.3	/	/	-6.1
CC(C)NC(=O)N(C)C[C@@H]1Oc2ncc(C#Cc3cccc(F)c3)cc2C(=O)N([C@H](C)CO)C[C@@H]1C	-5.7	0.0	-3.6	-0.5	-0.5	-1.0
O=C(Cc1ccc(NC(=O)C2CCCN(C(=O)CCc3ccccc3)C2)cc1)Nc1cccc(C(=O)N2CCCC2)c1 (stereo unspecified)	-74.3	1.4	-2.4	-15.3*	0.0	12.2
C[C@@H]1CN([C@H](C)CO)C(=O)c2cccc(N(C)C)c2O[C@@H]1CN(C)Cc1ccccc1	-12.0	-0.3	-1.8	5.6	-0.1	5.8
O=c1cc(CSc2nc(NCc3ccccc3)c3ccccc3n2)nc2ccc(Cl)cn12	-7.6	1.1	-4.4	-31.8*	-0.1	-8.1
O=C(/C=C/c1ccccc1)N(Cc1ccc(Cl)cc1)C1CCS(=O)(=O)C1 (stereo unspecified)	-13.5	-0.1	-8.1	-22.1*	0.1	0.1
CCCC(=O)Nc1ccc2c(c1)C(=O)N(C)C[C@H](OC)[C@@H](C)CN(C(=O)c1cnccn1)[C@H](C)CO2	-19.9	-0.1	6.5	1.0	0.0	2.6
COc1ccc(COCC23N=C4SCc5ccccc5CN4[C@H](c4ccccc4O2)[C@H]3CO)cc1	31.2	/	0.8	/	/	1.7
COc1ccc(NC2CCCN(C(=O)c3csc(C(C)C)n3)C2)cc1OC (stereo unspecified)	-17.8	78.6*	-0.4	14.2	0.5	-1.1
O=C(Nc1nc(-c2ccccc2)cs1)c1cccs1	/	/	1.1	/	/	10.9
